Here are results for 1 compound from ChEMBL document CHEMBL1129453, “3-amino-3,4-dihydro-2H-1-benzopyran derivatives as 5-HT1A receptor ligands and potential anxiolytic agents. 2. Synthesis and quantitative structure-activity relationship studies of spiro[pyrrolidine- and piperidine-2,3'(2'H)-benzopyrans]” (J Med Chem, 1996).

The species named for this experiment is Rattus norvegicus. As to the kind of experiment: Effect of enantiomeric compound on adenylate cyclase activity in rat hippocampus at 10e-7 M. Format: functional. In short, it runs like this:
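Rat hippocampal membranes incubated 20 min at 30 °C with forskolin 10 μM, [α-32P]ATP 0.1 μM and test compound. Activity measured as conversion to [32P]cAMP (nM/mg protein/20 min), given as % of control. Mean ± standard error of three determinations in two experiments; Student's t-test versus 100%, p < 0.05.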

`COc1cccc2c1CC1(CCCN1CCCCN1C(=O)CC3(CCCC3)CC1=O)CO2` (racemic): the Effect stood at 80%.
